Data reported in ChEMBL document CHEMBL3739255, “Novel Series of Dihydropyridinone P2X7 Receptor Antagonists” (J Med Chem, 2015).

Experiments:
[1] = molecular target: Glutamate NMDA receptor (Rattus norvegicus) (UniProt P35439+Q00959+Q00960+Q00961+Q62645+Q8VHN2+Q9R1M7); experiment: Inhibition of rat NMDA receptor PCP binding site at 10 uM; type: protein-complex assay
Summary of the method: (§1)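 Outsourced broad receptor-screening panel of 78 targets, each tested at a single 10 uM concentration; read-out is percent inhibition. Detailed conditions are given only in the Supporting Information.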

[2] = molecular target: Neuropeptide Y receptor type 1 (Homo sapiens) (UniProt P25929); experiment: Inhibition of human neuropeptide Y1 receptor at 10 uM by radioligand binding assay; summary of the method: as §1
[3] = molecular target: C-X-C chemokine receptor type 2 (Homo sapiens) (UniProt P25025); experiment: Inhibition of human CXCR2 at 10 uM by radioligand binding assay
Summary of the method: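 Commercial receptor scan across a 78-target panel, with percent inhibition measured at a test concentration of 10 uM.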

[4] = molecular target: Tumor necrosis factor receptor superfamily member 1A (Homo sapiens) (UniProt P19438); experiment: Inhibition of human TNFalpha receptor at 10 uM by radioligand binding assay; summary of the method: as §1

Measured: inhibition

Sequence of Tumor necrosis factor receptor superfamily member 1A (Homo sapiens) (P19438 whole entry): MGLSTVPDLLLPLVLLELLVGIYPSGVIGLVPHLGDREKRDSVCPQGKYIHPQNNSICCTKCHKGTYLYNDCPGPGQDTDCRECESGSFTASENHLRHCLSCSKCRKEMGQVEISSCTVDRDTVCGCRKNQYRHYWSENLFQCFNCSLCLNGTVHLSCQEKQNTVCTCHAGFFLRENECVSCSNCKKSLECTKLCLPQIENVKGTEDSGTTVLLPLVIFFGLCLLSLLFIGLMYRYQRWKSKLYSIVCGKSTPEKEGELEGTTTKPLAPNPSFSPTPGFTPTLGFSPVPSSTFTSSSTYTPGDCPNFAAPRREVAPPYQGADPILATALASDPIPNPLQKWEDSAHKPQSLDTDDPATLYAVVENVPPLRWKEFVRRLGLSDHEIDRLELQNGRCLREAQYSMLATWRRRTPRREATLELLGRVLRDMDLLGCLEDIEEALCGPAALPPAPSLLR
Sequence of Neuropeptide Y receptor type 1 (Homo sapiens) (P25929 whole entry): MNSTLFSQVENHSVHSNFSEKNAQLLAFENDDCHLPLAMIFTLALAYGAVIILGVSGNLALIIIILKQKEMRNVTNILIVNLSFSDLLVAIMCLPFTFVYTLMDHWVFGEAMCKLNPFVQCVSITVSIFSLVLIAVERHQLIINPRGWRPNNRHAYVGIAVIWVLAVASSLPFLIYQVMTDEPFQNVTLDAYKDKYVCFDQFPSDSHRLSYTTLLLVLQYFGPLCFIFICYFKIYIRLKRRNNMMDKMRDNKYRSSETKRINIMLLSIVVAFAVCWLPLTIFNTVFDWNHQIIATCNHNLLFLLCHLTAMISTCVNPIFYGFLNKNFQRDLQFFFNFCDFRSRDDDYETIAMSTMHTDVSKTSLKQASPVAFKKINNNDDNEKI
Sequence of C-X-C chemokine receptor type 2 (Homo sapiens) (P25025 whole entry): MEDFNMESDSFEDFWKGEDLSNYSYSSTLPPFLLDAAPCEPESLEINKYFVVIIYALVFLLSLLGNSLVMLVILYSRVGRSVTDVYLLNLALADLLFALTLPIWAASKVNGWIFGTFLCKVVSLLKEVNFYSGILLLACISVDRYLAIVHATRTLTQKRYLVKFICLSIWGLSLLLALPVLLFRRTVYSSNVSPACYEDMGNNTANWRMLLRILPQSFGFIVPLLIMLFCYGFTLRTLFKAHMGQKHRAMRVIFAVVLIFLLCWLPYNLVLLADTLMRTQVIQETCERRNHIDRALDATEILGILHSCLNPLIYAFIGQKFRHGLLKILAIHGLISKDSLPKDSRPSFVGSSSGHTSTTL

Cc1cc(Cl)c(OCCO)cc1NC(=O)C1=CNC(=O)C[C@H]1c1ccc(F)cc1
< 30%: all assays above
